This note sets out measurements from ChEMBL document CHEMBL1152729, “Ceramides: branched alkyl chains in the sphingolipid siblings of diacylglycerol improve biological potency” (Bioorg Med Chem, 2009).

The term IC50 denotes the midpoint of a concentration-inhibition curve.

The test system of assay [1] is SUP-T1. Briefly: Cytotoxicity against human SupT1 cells after 24 hrs by CellTiter-Blue assay. It counts as functional, cell-based. An outline of the steps:
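SupT1 cells cultured in RPMI with 10% FBS and penicillin-streptomycin, then incubated 24 h with serially diluted compound from 50 mM DMSO stocks. CellTiter-Blue resazurin reduction was read at 560/590 nm and normalized to the no-drug control as percent viability. IC50s came from the fitted dose-response curve of each experiment and were averaged over three experiments ± SD.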
(In general: Alamar Blue is a resazurin reagent that responds to reducing activity.)

The next assay relates to MCF7. Briefly: Cytotoxicity against human MCF7 cells after 24 hrs by CellTiter-Blue assay. Format: functional, cell-based. Particulars: MCF7, 24 h. Summed up: (§1)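 MCF-7 or MDA-MB231 cells kept in DMEM with 10% FBS and penicillin-streptomycin. The cells were exposed for 24 h to serial dilutions of compound, diluted in medium at 37 °C from 50 mM DMSO stocks. Viability was read by resazurin-to-resorufin fluorescence at 560/590 nm ex/em and normalized to the no-drug control. Dose-response fits gave IC50s, averaged over three experiments ± SD.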

The next assay concerns MDA-MB-231. Briefly: Cytotoxicity against human MDA-MB-231 cells after 24 hrs by CellTiter-Blue assay. It counts as functional, cell-based. Particulars: MDA-MB-231, 24 h. Summed up: as §1
The subject of the next assay is SK-BR-3. Briefly: Cytotoxicity against human SKBR3 cells after 24 hrs by CellTiter-Blue assay. The following applies: SK-BR-3, 24 h. Format: functional, cell-based. Summed up:
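SKBR3 breast cancer cells grown in DMEM with 10% FBS and penicillin-streptomycin. The cells were treated for 24 h with serial compound dilutions made in 37 °C medium from 50 mM DMSO stocks. Resorufin fluorescence (560/590 nm ex/em) was expressed as percent of the untreated control. Curve fitting gave IC50s, with the mean of three repeats ± SD.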

The test system of assay [2] is SUP-T1. Briefly: Induction of early apoptosis in human SupT1 cells at 50 uM after 24 hrs using annexin V-FITC staining by FACS. It counts as functional. Summed up:
(§2)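 SupT1 cells treated for 24 h at different compound concentrations, then harvested and washed in PBS. Phosphatidylserine exposure was detected by Annexin V-FITC staining and flow cytometry. Brightly stained cells were counted as apoptotic.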
(In general: Flow cytometry measures light scatter and fluorescence of single cells or particles in a stream.)

In assay [3] the test system is SUP-T1. Nature of the assay: Induction of apoptosis in human SupT1 cells at 50 uM after 24 hrs using DiOC6 staining by FACS. It counts as functional. Summed up: (§3)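 SupT1 cells exposed to varying compound concentrations for 24 h, then collected and PBS-washed. Mitochondrial depolarization was detected by 10 μM DiOC6 staining and flow cytometry. Cells with reduced DiOC6 staining were gated as apoptotic.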

Assay [4] deals with SUP-T1. Nature of the assay: Induction of early apoptosis in human SupT1 cells after 24 hrs using annexin V-FITC staining by FACS. It counts as functional, cell-based. Summed up: as §2
For assay [5], the system named is SUP-T1. Briefly: Induction of apoptosis in human SupT1 cells after 24 hrs using DiOC6 staining by FACS. It counts as functional, cell-based. Summed up: as §3
A further assay relates to NHDF. Briefly: Cytotoxicity against NHDF after 24 hrs by CellTiter-Blue assay. Format: cell-based. The following applies: Homo sapiens. An outline of the steps: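 Normal human dermal fibroblasts grown in fibroblast medium and treated for 24 h with serial compound dilutions. Viability was measured by resorufin fluorescence (560/590 nm ex/em) as percent of the no-drug control. IC50 was taken from the dose-response fit as a single determination.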

Assay [6] has as its system SUP-T1. Briefly: Induction of early apoptosis in human SupT1 cells at 25 uM after 24 hrs using annexin V-FITC staining by FACS. It counts as functional. An outline of the steps:
as §2

In assay [7] the test system is SUP-T1. Nature of the assay: Induction of apoptosis in human SupT1 cells at 25 uM after 24 hrs using DiOC6 staining by FACS. Format: functional. An outline of the steps: as §3

As to `CCCCCCCCCCCCC/C=C/[C@@H](O)[C@H](CO)NC(C)=O` (stereo in doubt; 1), the IC50 with SUP-T1 [1] (sup-t1) amounted to 41.4 µM; with MCF7, 45.4 µM; in the assay with MDA-MB-231, 35.4 µM; with SK-BR-3, 49.2 µM; in the assay on NHDF, 66.5 µM. Further, the Activity in the assay with SUP-T1 [2] is 42.33%; with SUP-T1 [3], 56.14%; in the assay with SUP-T1 [4], “Dose-dependent effect”; with SUP-T1 [5], “Dose-dependent effect”.
The compound `CCCCCCCCCCCC[C@@H](O)[C@H](CO)NC(=O)CC(CC(C)C)CC(C)C` came in with an IC50 with SUP-T1 [1] (Homo sapiens, SUP-T1, 24 h) of 76.3 µM.
Same read-out and setting: then `CCCCCCCCCC/C=C/[C@@H](O)[C@H](CO)NC(=O)CC(CC(C)C)CC(C)C`, with 29.1 µM; and `CCCCCC(=O)N[C@@H](CO)[C@H](O)/C=C/CC(CC(C)C)CC(C)C`, with 52.9 µM.
For the compound `CCCCCCCCCCC(=O)N[C@@H](CO)[C@H](O)/C=C/CC(CC(C)C)CC(C)C`, the IC50 in the assay with SUP-T1 [1] (Homo sapiens, SUP-T1, 24 h) was determined as 15.5 µM; in the assay on MCF7 it was 16.3 µM; in the assay with MDA-MB-231, 22.4 µM; in the assay with SK-BR-3 it was 10.2 µM; in the assay with NHDF, 45.4 µM. Moreover, the Activity is 66.16% in the assay with SUP-T1 [6], 75.15% in the assay with SUP-T1 [7], “Dose-dependent effect” in the assay on SUP-T1 [4] and “Dose-dependent effect” in the assay with SUP-T1 [5].
Regarding `CCCCCCCCCCCCC/C=C/[C@@H](O)[C@H](CO)NC(=O)CCCCC`, the IC50 in the assay with SUP-T1 [1] (Homo sapiens, SUP-T1, 24 h) was 48 µM.
